ChEMBL document CHEMBL4024748, “Development of Potent Type I Protein Arginine Methyltransferase (PRMT) Inhibitors of Leukemia Cell Proliferation” (J Med Chem, 2017)
Calls of active or inactive are those of the source. No cut-off for these calls is given here.

Legend:
[1] = target: DNMT3A2/3L complex (Homo sapiens) (UniProt Q9Y6K1+Q9UJW3); assay: Inhibition of DNMT3A/3L (unknown origin) at 50 uM incubated for 15 mins followed by substrate addition measured after 60 mins by radioisotope assay; format: protein-complex assay
MV4-11 [2] = assay: Upregulation of MNDA mRNA levels in human MV4-11 cells by qRT-PCR analysis; format: functional, cell-based
Summary of the method: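 Treated MV4-11 cells analysed by SYBR Green qRT-PCR, with B2M as internal control. Fold change calculated by the ΔΔCt method. Samples run in triplicate and reported as mean ± SD.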

KMS-11 = assay: Cytotoxicity against human KMS11 cells assessed as decrease in cell viability after 96 hrs by Cell-Titer Glo assay; format: functional, cell-based
Summary of the method: (§1)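 Cells kept at 37°C, 5% CO2, exposed to compound or DMSO control for 96 h. Viability read by CellTiter-Glo luminescence after 2 min shaking to lyse and 10 min at room temperature. Triplicate wells, normalised to control cells. For long-term growth, log-phase seeding densities; cells counted and replated to the starting density with fresh compound on days 4 and 8.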

[3] = target: DNA (cytosine-5)-methyltransferase 1 (Homo sapiens) (UniProt P26358); assay: Inhibition of DNMT1 (unknown origin) at 50 uM incubated for 15 mins followed by substrate addition measured after 60 mins by radioisotope assay
MRC5 = assay: Cytotoxicity against human MRC5 cells assessed as decrease in cell viability at 6.25 to 25 uM after 96 hrs by Cell-Titer Glo assay; format: cell-based; details: mrc5, 96 h
Summary of the method: (§2)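 Normal HUV-EC-C, MRC-5 and RCTEC cells at 37°C, 5% CO2, given compound or DMSO control for 96 h. Viability by CellTiter-Glo luminescence after 2 min shaking and 10 min at room temperature. Triplicate wells, normalised to control cells.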

RCH-ACV = assay: Cytotoxicity against human RCH-ACV cells assessed as decrease in cell viability after 96 hrs by Cell-Titer Glo assay; format: functional, cell-based; summary of the method: as §1
[4] = target: Histone acetyltransferase KAT2A (Homo sapiens) (UniProt Q92830); assay: Inhibition of GCN5 (unknown origin) at 100 uM incubated for 15 mins followed by substrate addition measured after 60 mins by radioisotope assay
MV4-11 [5] = assay: Downregulation of HOXA10 mRNA levels in human MV4-11 cells by qRT-PCR analysis; format: functional, cell-based
Summary of the method: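 MV4-11 cells treated with compound. mRNA measured by SYBR Green qRT-PCR with B2M as internal control. Fold change from ΔΔCt. Samples run in triplicate, mean ± SD.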

[6] = target: Protein arginine N-methyltransferase 3 (Homo sapiens, UniProt O60678); assay: Inhibition of PRMT3 (unknown origin) incubated for 15 mins followed by substrate addition measured after 60 mins by AlphaLisa method
Summary of the method: (§3)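 AlphaLISA. Enzyme and substrate in 1x assay buffer, compound at 1% DMSO final. Enzyme preincubated with compound 15 min at room temperature, then substrate added. Reaction 60 min at room temperature, then bead mix added and incubated 60 min under subdued light before signal read.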

MV4-11 [7] = assay: Induction of apoptosis in human MV4-11 cells after 96 hrs by annexin V-FITC/propidium iodide staining-based flow cytometric method; format: functional, cell-based
Summary of the method: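 MV4-11 cells in 6-well plates with compound or DMSO control, harvested at 96 h. Stained with an Annexin V-FITC apoptosis detection kit and analysed by flow cytometry. Mean ± SD of three replicates.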

[8] = Cytotoxicity against human HUV-EC-C cells assessed as decrease in cell viability at 6.25 to 25 uM after 96 hrs by Cell-Titer Glo assay; format: cell-based; summary of the method: as §2
[9] = target: Histone acetyltransferase KAT2A (Homo sapiens) (UniProt Q92830); assay: Inhibition of GCN5 (unknown origin) at 50 uM incubated for 15 mins followed by substrate addition measured after 60 mins by radioisotope assay
MV4-11 [10] = assay: Cell cycle arrest in human MV4-11 cells assessed as accumulation at G1 phase after 72 hrs by propidium iodide staining-based flow cytometry; format: functional
Summary of the method: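 MV4-11 cells in 6-well plates with compound or DMSO control, harvested at 72 h. Fixed overnight in 70% ethanol at 4°C, washed with PBS, stained 30 min at room temperature with propidium iodide/RNase buffer, analysed by flow cytometry. Mean ± SD of three replicates.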

[11] = target: N-lysine methyltransferase SMYD2 (Homo sapiens) (UniProt Q9NRG4); assay: Inhibition of SMYD2 (unknown origin) at 100 uM incubated for 15 mins followed by substrate addition measured after 240 mins by AlphaLisa method
Summary of the method: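 SMYD2 AlphaLISA at 50 and 100 µM compound, 1% DMSO final. Enzyme preincubated 15 min at RT, then substrate added and reacted 240 min at RT. Bead mix added and incubated 60 min at RT in subdued light before reading.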

[12] = target: DNA (cytosine-5)-methyltransferase 1 (Homo sapiens) (UniProt P26358); assay: Inhibition of DNMT1 (unknown origin) at 100 uM incubated for 15 mins followed by substrate addition measured after 60 mins by radioisotope assay
[13] = target: Protein arginine N-methyltransferase 8 (Homo sapiens, UniProt Q9NR22); assay: Inhibition of PRMT8 (unknown origin) incubated for 15 mins followed by substrate addition measured after 60 mins by AlphaLisa method
Summary of the method: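 AlphaLISA IC50 run. Compound dispensed to 1% DMSO final, enzyme in 1x assay buffer preincubated 15 min at room temperature. Substrate added and reacted 60 min at RT, then AlphaLISA bead mix added for 60 min at RT in subdued light. IC50 taken from the dose-response fit.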

MV4-11 [14] = assay: Antiproliferative activity against human MV4-11 cells assessed as decrease in cell viability measured at day 8 by Cell-Titer Glo assay; format: functional, cell-based; details: MV4-11, 192 h; summary of the method: as §1
[15] = target: Protein arginine N-methyltransferase 1 (Rattus norvegicus) (UniProt Q63009); assay: Uncompetitive inhibition of rat His-tagged PRMT1 (11 to 353 residues) expressed in Escherichia coli BL21(DE3) using biotinylated H4 peptide (1 to 21 residues) as substrate in presence of varying concentrations of [3H]SAM
Summary of the method: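 Kinetic mode-of-action study using the radiolabel method with His6-rPRMT1(11–353). IC50 measured at varied peptide substrate or varied SAM concentrations, with the other component fixed. 15 min enzyme–compound preincubation, then 60 min reaction at RT with [3H]-SAM, Flashplate capture and Microbeta counting.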

[16] = target: Histone-lysine N-methyltransferase EHMT2 (Homo sapiens) (UniProt Q96KQ7); assay: Inhibition of G9a (unknown origin) at 100 uM incubated for 15 mins followed by substrate addition measured after 60 mins by AlphaLisa method; summary of the method: as §3
U-937 = assay: Cytotoxicity against human U937 cells assessed as decrease in cell viability after 96 hrs by Cell-Titer Glo assay; format: functional, cell-based; summary of the method: as §1
MV4-11 [17] = assay: Cytotoxicity against human MV4-11 cells assessed as decrease in cell viability at 6.25 to 12.5 uM after 96 hrs by Cell-Titer Glo assay; format: functional, cell-based; summary of the method: as §1
THP-1 = assay: Cytotoxicity against human THP1 cells assessed as decrease in cell viability after 96 hrs by Cell-Titer Glo assay; format: functional, cell-based; summary of the method: as §1
[18] = target: Protein arginine N-methyltransferase 1 (Homo sapiens) (UniProt Q99873); assay: Inhibition of PRMT1 in human MV411 cells assessed as reduction in ADMA levels after 48 hrs by Western blot analysis; format: cell-based
Summary of the method: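 MV4-11 cells treated with compound for 48 h. ADMA, SDMA and H4R3me2a read by western blot. Blots blocked in 5% nonfat milk in PBST, primary antibodies overnight at 4°C, HRP anti-rabbit secondary at 1:10000 for 1 h.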

DNA (cytosine-5)-methyltransferase 1 (Homo sapiens), sequence (P26358 whole entry): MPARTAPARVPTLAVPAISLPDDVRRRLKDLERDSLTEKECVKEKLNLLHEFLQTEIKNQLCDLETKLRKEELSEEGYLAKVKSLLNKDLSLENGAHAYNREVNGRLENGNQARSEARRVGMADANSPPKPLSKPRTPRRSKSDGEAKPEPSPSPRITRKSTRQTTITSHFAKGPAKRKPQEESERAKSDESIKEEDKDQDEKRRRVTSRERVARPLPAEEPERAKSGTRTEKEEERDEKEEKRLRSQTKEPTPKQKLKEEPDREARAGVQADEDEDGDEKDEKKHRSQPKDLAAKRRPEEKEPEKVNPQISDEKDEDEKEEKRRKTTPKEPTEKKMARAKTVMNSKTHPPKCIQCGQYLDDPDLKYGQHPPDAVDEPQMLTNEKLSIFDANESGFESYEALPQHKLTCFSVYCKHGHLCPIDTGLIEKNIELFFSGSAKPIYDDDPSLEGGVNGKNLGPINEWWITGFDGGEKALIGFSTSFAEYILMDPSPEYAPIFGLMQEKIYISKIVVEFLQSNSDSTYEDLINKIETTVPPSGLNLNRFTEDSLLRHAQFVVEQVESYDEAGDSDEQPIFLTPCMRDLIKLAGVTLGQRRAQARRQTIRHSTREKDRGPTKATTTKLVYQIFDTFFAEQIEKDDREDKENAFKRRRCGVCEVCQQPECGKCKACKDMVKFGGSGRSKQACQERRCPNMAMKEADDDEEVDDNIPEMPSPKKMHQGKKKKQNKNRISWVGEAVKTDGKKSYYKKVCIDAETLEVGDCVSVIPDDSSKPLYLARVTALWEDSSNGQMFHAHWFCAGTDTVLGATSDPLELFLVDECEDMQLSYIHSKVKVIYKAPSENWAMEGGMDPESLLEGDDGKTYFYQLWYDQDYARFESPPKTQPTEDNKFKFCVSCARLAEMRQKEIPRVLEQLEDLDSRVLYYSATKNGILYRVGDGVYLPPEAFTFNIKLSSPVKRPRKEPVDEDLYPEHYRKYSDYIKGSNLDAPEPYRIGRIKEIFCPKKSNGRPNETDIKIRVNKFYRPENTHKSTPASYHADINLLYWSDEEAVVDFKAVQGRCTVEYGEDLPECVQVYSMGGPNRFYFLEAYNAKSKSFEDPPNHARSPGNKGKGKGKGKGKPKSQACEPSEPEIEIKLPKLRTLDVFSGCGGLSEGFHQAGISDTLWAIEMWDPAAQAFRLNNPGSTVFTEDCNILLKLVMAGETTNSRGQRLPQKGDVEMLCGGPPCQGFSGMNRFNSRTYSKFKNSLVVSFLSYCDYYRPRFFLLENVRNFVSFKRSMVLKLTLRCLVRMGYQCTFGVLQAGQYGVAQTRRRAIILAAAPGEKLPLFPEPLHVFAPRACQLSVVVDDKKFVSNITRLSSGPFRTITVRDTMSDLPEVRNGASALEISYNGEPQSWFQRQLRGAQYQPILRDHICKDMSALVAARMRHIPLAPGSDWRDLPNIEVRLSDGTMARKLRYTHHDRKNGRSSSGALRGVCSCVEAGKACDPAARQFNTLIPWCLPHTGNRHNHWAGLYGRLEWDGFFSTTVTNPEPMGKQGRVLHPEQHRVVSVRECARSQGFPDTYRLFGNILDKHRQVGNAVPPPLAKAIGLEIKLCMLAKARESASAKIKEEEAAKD
Histone acetyltransferase KAT2A (Homo sapiens), sequence (Q92830 2-837 limits assumed): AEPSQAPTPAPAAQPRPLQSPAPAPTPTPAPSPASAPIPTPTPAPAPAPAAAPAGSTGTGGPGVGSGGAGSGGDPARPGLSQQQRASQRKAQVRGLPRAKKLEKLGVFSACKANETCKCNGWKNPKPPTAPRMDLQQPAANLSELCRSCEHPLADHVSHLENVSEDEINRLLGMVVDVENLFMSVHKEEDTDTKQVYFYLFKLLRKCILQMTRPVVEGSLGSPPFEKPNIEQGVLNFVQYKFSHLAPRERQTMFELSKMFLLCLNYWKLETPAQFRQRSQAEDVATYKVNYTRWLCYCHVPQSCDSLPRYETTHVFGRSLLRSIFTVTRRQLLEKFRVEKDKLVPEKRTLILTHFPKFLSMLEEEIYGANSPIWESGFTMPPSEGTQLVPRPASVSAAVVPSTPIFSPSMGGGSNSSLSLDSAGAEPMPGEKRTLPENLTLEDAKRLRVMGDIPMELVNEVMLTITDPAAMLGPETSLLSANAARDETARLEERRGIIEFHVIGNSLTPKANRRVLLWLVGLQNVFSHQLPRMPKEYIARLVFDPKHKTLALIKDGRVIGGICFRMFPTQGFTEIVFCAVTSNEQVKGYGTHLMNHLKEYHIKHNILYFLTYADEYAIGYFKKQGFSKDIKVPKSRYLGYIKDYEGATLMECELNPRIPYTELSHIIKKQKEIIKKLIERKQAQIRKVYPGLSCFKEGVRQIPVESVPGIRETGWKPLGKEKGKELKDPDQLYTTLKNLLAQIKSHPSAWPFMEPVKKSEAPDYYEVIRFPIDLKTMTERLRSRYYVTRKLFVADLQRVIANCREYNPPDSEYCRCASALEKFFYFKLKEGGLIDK
DNMT3A2/3L complex (Homo sapiens), sequence (Q9UJW3 whole entry, looked up): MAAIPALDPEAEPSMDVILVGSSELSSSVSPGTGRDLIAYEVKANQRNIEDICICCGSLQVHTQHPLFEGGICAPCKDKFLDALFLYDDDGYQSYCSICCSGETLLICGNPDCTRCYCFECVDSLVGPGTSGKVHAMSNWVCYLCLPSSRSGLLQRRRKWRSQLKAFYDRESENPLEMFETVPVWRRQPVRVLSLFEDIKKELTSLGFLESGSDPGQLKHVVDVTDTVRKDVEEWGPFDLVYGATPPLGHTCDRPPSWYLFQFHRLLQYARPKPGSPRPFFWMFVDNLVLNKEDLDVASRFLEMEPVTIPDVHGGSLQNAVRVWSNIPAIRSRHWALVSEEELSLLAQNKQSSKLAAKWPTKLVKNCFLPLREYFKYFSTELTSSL
DNMT3A2/3L complex (Homo sapiens), sequence (Q9Y6K1 whole entry, looked up): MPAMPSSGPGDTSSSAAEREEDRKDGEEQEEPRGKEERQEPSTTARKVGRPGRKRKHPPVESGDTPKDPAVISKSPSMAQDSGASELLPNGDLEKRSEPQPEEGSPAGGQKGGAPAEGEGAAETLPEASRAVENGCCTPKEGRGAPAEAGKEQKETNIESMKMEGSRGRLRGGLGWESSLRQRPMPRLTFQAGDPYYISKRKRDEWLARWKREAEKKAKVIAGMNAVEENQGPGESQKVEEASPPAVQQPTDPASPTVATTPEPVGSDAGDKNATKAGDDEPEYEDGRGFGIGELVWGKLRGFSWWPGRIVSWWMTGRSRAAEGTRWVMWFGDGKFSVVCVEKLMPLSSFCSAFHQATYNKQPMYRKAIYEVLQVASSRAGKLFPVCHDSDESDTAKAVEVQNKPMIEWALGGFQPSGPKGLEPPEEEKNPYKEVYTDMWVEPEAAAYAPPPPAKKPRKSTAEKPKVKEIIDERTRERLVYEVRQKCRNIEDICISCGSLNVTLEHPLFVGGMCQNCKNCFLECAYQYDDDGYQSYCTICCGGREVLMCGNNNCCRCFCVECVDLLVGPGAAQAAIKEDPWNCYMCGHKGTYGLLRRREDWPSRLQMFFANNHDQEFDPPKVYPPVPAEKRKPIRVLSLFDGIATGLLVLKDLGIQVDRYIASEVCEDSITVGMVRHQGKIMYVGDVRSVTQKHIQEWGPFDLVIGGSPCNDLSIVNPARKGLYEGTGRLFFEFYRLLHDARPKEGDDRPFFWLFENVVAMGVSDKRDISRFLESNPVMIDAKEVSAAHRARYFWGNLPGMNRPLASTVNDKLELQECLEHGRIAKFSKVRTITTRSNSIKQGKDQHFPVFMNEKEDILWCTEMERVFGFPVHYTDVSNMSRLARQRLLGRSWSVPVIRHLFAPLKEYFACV
Histone-lysine N-methyltransferase EHMT2 (Homo sapiens), sequence (Q96KQ7 whole entry): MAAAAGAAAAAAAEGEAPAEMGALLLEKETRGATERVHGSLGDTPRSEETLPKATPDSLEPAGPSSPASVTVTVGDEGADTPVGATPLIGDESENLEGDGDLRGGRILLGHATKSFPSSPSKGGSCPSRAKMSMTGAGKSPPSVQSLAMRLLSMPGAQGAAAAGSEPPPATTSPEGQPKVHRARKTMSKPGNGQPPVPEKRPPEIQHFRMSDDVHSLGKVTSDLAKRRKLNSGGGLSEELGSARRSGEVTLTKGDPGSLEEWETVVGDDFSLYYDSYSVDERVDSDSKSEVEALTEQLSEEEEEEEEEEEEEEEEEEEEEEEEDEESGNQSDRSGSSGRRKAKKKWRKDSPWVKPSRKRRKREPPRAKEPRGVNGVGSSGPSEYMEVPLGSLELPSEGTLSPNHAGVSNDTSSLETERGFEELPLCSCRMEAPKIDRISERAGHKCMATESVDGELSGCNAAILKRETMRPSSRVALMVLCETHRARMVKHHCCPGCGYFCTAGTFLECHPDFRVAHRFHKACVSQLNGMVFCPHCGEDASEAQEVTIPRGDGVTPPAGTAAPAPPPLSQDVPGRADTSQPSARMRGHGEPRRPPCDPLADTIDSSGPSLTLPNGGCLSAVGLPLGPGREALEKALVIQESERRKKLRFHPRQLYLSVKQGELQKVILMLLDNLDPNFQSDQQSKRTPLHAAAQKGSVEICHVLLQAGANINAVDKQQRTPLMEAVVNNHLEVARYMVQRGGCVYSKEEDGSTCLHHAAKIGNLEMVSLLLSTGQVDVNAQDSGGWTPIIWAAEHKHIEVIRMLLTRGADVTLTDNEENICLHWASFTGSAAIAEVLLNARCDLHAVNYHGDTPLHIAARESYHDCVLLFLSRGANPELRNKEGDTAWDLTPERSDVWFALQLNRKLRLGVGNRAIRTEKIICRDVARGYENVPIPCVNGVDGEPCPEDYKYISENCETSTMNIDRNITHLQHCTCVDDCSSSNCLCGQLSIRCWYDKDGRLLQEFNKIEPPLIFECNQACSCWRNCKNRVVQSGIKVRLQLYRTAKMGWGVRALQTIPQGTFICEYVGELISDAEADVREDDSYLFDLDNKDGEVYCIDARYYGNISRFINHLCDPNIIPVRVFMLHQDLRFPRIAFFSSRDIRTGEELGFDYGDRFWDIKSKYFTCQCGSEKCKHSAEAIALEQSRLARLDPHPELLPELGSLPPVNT

inhibition [1]: Active
inhibition [3]: Active
inhibition [4]: Active
IC50 [6]: 22 nM
inhibition [9]: Active
inhibition [11]: Active
inhibition [12]: Active
IC50 [13]: 1.1 nM
IC50 (MV4-11 [14]): 3210 nM
inhibition [15]: Active
inhibition [16]: Active
inhibition [18]: Dose-dependent effect
Structure (SMILES): CN(CCN)Cc1ccccc1Sc1ccccc1Cl
Activity (MV4-11 [2]): Active
Activity (KMS-11): Dose-dependent effect
Activity (MRC5): Non-Toxic
Activity (RCH-ACV): Dose-dependent effect
Activity (MV4-11 [5]): Dose-dependent effect
Activity (MV4-11 [7]): Dose-dependent effect
Activity [8]: Non-Toxic
Activity (MV4-11 [10]): Dose-dependent effect
Activity (U-937): Dose-dependent effect
Activity (MV4-11 [17]): Active
Activity (THP-1): Dose-dependent effect
